According to ChEMBL document CHEMBL4411272, “Design, synthesis and biological evaluation of AZD9291 derivatives as selective and potent EGFRL858R/T790M inhibitors” (Eur J Med Chem, 2019):
Activity calls are given as the source filed them. The rule behind the calls is not given here.

How the values were obtained:
[1] = molecular target: Epidermal growth factor receptor (Homo sapiens, UniProt P00533); assay: Inhibition of wild-type EGFR (unknown origin) using substrate-biotin by ELISA-based mobility shift assay
[2] = molecular target: Epidermal growth factor receptor (Homo sapiens, UniProt P00533, L858R/T790M); assay: Inhibition of EGFR T790M/L858R double mutant (unknown origin) using substrate-biotin by ELISA-based mobility shift assay
Homo sapiens = species: Homo sapiens; assay: Selectivity ratio of IC50 for wild-type EGFR (unknown origin) to IC50 for EGFR T790M/L858R double mutant (unknown origin)
NCI-H1975 [3] = assay: Antiproliferative activity against human NCI-H1975 cells after 72 hrs by MTT assay; assay type: functional, cell-based; conditions: NCI-H1975, 72 h
Procedure, shortened: (§1)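 MTT assay; cells grown as monolayers in DMEM or RPMI1640 with 10% FBS at 37 °C, 5% CO2 for 24 h, then compound added for 72 h. MTT at 5 μg/mL for 4 h at 37 °C, formazan dissolved in DMSO, absorbance read at 492 nm with 630 nm reference. Each compound tested three times per line; IC50 from averaged determinations.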

A549 [4] = assay: Antiproliferative activity against human A549 cells after 72 hrs by MTT assay; assay type: functional, cell-based; conditions: A549, 72 h; procedure, shortened: as §1
HepG2 = assay: Antiproliferative activity against human HepG2 cells after 72 hrs by MTT assay; assay type: functional, cell-based; conditions: HepG2, 72 h
Procedure, shortened: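 MTT assay; cells grown as monolayers in DMEM or RPMI1640 with 10% FBS at 37 °C, 5% CO2 for 24 h, then compound added for 72 h. Each compound tested three times per line; IC50 from averaged determinations.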

NCI-H1975 [5] = assay: Induction of apoptosis in human NCI-H1975 at 0.25 uM by acridine orange staining-based fluorescence assay; assay type: functional, cell-based
Procedure, shortened: (§2)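 H1975 cells stained with acridine orange after treatment, alongside an untreated control group. Cell and chromatin morphology assessed by fluorescence imaging.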

NCI-H1975 [6] = assay: Induction of apoptosis in human NCI-H1975 assessed as induction of chromatin shrinkage at 0.25 uM by acridine orange staining-based fluorescence assay; assay type: functional, cell-based; procedure, shortened: as §2
NCI-H1975 [7] = assay: Induction of apoptosis in human NCI-H1975 assessed as formation of cells with sharp edge at 0.25 uM by acridine orange staining-based fluorescence assay; assay type: functional, cell-based; procedure, shortened: as §2
NCI-H1975 [8] = assay: Induction of apoptosis in human NCI-H1975 assessed as induction of cell structure destruction at 0.25 uM by H33342 staining-based inverted fluorescence microscopic analysis; assay type: functional
Procedure, shortened: (§3)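 H1975 cells stained with Hoechst 33342 after treatment, alongside an untreated control. Nuclear blue fluorescence, dye uptake, chromatin condensation and cell structure viewed under an inverted fluorescence microscope.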

NCI-H1975 [9] = assay: Induction of apoptosis in human NCI-H1975 assessed as induction of chromatin shrinkage at 0.25 uM by H33342 staining-based inverted fluorescence microscopic analysis; assay type: functional, cell-based; procedure, shortened: as §3
NCI-H1975 [10] = assay: Induction of apoptosis in human NCI-H1975 assessed as induction of membrane damage at 0.25 uM by H33342 staining-based inverted fluorescence microscopic analysis; assay type: functional, cell-based; procedure, shortened: as §3
A549 [11] = assay: Cell cycle arrest in human A549 cells assessed as accumulation of cells at G0/G1 phase at 0.36 uM after 24 hrs by propidium iodide staining-based flow cytometric analysis (reference value: 65.22%); assay type: functional
Procedure, shortened: (§4)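 A549 cells seeded at 1×10^5 per well, grown 24 h, then treated 24 h with vehicle (0.1% DMSO) or compound at several concentrations. Cells fixed in ice-cold 70% ethanol at 4 °C for 12 h, washed in PBS, treated with 1 mg/mL RNase for 30 min at 37 °C, stained with propidium iodide 30 min in the dark. DNA content measured by flow cytometry.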

A549 [12] = assay: Cell cycle arrest in human A549 cells assessed as accumulation of cells at S phase at 0.36 uM after 24 hrs by propidium iodide staining-based flow cytometric analysis (reference value: 32.13%); assay type: functional; procedure, shortened: as §4
A549 [13] = assay: Cell cycle arrest in human A549 cells assessed as accumulation of cells at G2/M phase at 0.36 uM after 24 hrs by propidium iodide staining-based flow cytometric analysis (reference value: 2.65%); assay type: functional; procedure, shortened: as §4
A549 [14] = assay: Cell cycle arrest in human A549 cells assessed as accumulation of cells at G0/G1 phase at 0.72 uM after 24 hrs by propidium iodide staining-based flow cytometric analysis (reference value: 65.22%); assay type: functional; procedure, shortened: as §4
A549 [15] = assay: Cell cycle arrest in human A549 cells assessed as accumulation of cells at S phase at 0.72 uM after 24 hrs by propidium iodide staining-based flow cytometric analysis (reference value: 32.13%); assay type: functional; procedure, shortened: as §4
A549 [16] = assay: Cell cycle arrest in human A549 cells assessed as accumulation of cells at G2/M phase at 0.72 uM after 24 hrs by propidium iodide staining-based flow cytometric analysis (reference value: 2.65%); assay type: functional; procedure, shortened: as §4
A549 [17] = assay: Cell cycle arrest in human A549 cells assessed as accumulation of cells at G0/G1 phase at 1.80 uM after 24 hrs by propidium iodide staining-based flow cytometric analysis (reference value: 65.22%); assay type: functional; procedure, shortened: as §4
A549 [18] = assay: Cell cycle arrest in human A549 cells assessed as accumulation of cells at S phase at 1.80 uM after 24 hrs by propidium iodide staining-based flow cytometric analysis (reference value: 32.13%); assay type: functional; procedure, shortened: as §4
A549 [19] = assay: Cell cycle arrest in human A549 cells assessed as accumulation of cells at G2/M phase at 1.80 uM after 24 hrs by propidium iodide staining-based flow cytometric analysis (reference value: 2.65%); assay type: functional; procedure, shortened: as §4
A549 [20] = assay: Cell cycle arrest in human A549 cells assessed as accumulation at G2/M phase after 24 hrs by propidium iodide staining-based flow cytometric analysis; assay type: functional; procedure, shortened: as §4

Chain of Epidermal growth factor receptor (Homo sapiens, UniProt P00533, L858R/T790M) (P00533 25-1210 T790M/L858R limits assumed): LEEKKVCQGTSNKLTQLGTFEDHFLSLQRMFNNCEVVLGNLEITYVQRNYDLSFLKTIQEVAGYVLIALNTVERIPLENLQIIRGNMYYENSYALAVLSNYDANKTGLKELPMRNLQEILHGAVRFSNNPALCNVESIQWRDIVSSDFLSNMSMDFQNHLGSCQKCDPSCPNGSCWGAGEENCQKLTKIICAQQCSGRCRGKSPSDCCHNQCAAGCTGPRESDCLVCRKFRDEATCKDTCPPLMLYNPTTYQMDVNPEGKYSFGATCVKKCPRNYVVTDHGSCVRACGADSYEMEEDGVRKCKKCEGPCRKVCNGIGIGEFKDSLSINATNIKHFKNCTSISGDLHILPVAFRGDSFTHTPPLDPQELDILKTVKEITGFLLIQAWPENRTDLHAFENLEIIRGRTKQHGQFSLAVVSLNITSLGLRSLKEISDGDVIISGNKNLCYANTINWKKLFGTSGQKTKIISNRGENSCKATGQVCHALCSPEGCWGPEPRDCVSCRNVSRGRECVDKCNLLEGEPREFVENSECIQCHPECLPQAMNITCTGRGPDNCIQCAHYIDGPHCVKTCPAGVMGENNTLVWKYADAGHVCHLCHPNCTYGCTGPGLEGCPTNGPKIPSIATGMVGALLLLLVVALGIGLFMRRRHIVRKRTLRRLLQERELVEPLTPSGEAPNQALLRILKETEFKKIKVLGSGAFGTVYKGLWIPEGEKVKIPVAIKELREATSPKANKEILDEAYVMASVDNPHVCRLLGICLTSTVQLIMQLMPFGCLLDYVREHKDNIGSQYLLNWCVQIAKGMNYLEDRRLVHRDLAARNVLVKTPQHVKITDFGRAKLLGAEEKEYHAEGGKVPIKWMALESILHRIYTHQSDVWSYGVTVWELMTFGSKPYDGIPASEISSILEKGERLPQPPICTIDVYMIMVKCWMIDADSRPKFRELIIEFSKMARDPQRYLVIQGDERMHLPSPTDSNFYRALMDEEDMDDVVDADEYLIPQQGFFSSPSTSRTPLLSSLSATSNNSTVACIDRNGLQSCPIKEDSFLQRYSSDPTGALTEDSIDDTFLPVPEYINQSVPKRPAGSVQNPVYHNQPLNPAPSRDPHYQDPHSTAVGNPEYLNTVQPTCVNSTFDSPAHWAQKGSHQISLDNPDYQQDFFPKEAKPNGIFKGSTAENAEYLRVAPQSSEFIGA
Chain of Epidermal growth factor receptor (Homo sapiens, UniProt P00533) (P00533 whole entry): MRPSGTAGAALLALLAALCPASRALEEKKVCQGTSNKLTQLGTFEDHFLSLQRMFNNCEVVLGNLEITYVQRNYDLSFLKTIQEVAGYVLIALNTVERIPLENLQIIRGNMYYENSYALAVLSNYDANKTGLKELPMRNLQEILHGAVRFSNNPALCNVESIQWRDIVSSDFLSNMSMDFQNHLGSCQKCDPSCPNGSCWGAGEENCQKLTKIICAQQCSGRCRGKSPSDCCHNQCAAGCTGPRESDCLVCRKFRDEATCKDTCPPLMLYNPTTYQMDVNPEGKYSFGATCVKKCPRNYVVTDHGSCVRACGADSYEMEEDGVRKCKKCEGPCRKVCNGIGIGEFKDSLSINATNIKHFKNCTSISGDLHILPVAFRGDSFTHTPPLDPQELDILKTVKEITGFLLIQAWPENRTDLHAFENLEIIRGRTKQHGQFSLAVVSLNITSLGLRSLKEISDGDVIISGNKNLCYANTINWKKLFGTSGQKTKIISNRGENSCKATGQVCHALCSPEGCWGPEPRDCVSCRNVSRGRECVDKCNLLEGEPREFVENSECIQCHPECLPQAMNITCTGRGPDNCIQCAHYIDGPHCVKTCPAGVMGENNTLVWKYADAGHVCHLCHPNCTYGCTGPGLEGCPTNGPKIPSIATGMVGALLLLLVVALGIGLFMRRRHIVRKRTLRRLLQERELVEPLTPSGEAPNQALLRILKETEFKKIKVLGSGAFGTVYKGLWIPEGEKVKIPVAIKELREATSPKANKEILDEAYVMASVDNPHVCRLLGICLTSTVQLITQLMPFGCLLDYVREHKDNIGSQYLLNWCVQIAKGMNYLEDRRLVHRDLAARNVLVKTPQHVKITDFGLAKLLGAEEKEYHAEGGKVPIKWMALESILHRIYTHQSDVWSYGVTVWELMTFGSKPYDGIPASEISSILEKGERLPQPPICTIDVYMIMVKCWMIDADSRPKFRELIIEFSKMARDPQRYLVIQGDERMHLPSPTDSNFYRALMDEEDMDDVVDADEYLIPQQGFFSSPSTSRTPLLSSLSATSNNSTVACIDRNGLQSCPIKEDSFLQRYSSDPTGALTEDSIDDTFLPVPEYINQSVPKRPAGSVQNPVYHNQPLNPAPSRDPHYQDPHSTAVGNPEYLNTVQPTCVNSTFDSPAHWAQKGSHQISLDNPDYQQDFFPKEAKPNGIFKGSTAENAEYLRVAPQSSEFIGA

SMILES: CCC/C=C\C(=O)Nc1cc(Nc2nc(C)cc(-c3cn(C)c4ccccc34)n2)c(OC)cc1N(C)CCN(C)C
- IC50 [1]: 1530 nM
- IC50 [2]: 8 nM
- Ratio IC50 (Homo sapiens): 191
- IC50 (NCI-H1975 [3]): 254 nM
- IC50 (A549 [4]): 329 nM
- IC50 (HepG2): 365 nM
- Activity (NCI-H1975 [5]): Active
- Activity (NCI-H1975 [6]): Active
- Activity (NCI-H1975 [7]): Active
- Activity (NCI-H1975 [8]): Active
- Activity (NCI-H1975 [9]): Active
- Activity (NCI-H1975 [10]): Active
- Activity (A549 [11]): 56.78%
- Activity (A549 [12]): 37.15%
- Activity (A549 [13]): 6.07%
- Activity (A549 [14]): 44.91%
- Activity (A549 [15]): 39.81%
- Activity (A549 [16]): 15.28%
- Activity (A549 [17]): 39.55%
- Activity (A549 [18]): 38.24%
- Activity (A549 [19]): 22.24%
- Activity (A549 [20]): Dose-dependent effect
